Rows were chosen to be rich in hits. Some 2.5% of all compounds tested hit in one or more screens of this group.
NR2E3 ag-1 = activates human NR2E3 receptor | Q9Y5X4 | CHO-S Gal4-NCOR/VP16-NR2E3 two-hybrid, luciferase | inhibition of corepressor binding, % at 3.98 µM | hit rate 0.35% among 360,000;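 active = inhibition above the mean of all tested compounds plus 3 SD, cut at about 70% in these data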;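 note: higher means lower luciferase signal from less NR2E3 corepressor binding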
Target sequence (Q9Y5X4 whole entry, looked up, the tested form may be a part): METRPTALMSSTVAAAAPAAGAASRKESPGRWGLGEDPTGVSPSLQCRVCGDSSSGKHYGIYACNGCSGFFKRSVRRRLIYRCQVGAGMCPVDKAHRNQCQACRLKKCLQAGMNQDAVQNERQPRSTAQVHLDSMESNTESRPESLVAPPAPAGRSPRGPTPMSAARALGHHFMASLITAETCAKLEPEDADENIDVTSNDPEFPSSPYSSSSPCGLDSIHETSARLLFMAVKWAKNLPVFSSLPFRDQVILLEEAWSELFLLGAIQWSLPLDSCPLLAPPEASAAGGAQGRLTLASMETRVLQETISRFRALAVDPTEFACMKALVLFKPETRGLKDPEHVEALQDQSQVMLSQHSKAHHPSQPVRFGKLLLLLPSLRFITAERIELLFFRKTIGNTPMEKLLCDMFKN
MsrA inh = inhibitors of bovine MsrA | purified bovine MsrA, absorbance read-out | inhibition, % at 15.5 µM | hit rate 0.75% among 360,000 | AID 651718
NR2E3 ag-2 = agonists of human nuclear receptor NR2E3; GST-NR2E3/biotin-RetCOR TR-FRET, 1536-well; Q9Y5X4; hit rate 0.12% among 320,000; inhibition of corepressor binding, % at 4.78 µM;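 active = percent inhibition above the cutoff of mean plus 3 SD of all tested compounds, set per screening campaign, cut at about 20% in these data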
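Test system – NR2E3–RetCOR corepressor complex · Quantity – NR2E3 fusion 1.35 nM · Buffer or medium – Tris pH 7.5 · Incubation – Compound–protein incubation for 5 h at 4 °C · Technique – TR-FRET, Eu(K)-anti-GST donor, streptavidin-D2 acceptor, ex 340, em 617/671 nm · Evaluation – percent inhibition of 671/617 nm emission ratio versus biotin and DMSO controls · Plate – 1536-well format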
bovine MsrA act = activators of bovine methionine sulfoxide reductase A | purified bovine MsrA, absorbance read-out | hit rate 0.3% among 360,000 | activation, % at 10.6 µM; in the data active = activation above about 7.5%
GalR3 antagonist = blocks the human galanin receptor 3 | hit rate 0.44% among 360,000 | inhibition, % at 3 µM | O60755 | AID 651719 | HEK293 GalR3-CNG cAMP membrane potential fluorescence; galR3 body fused to GalR1 C-terminus;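 active = inhibition above the screen-wide average plus 3 SD, cut at about 13% in these data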;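 note: forskolin and galanin both at EC90 stimulate the cells; cAMP rise reported by CNG channel membrane potential dye signal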
NadD block = NadD (S. aureus) enzyme inhibition | inhibition, % at 20 µM | AID 602399 | purified NadD enzyme, colorimetric absorbance read-out | hit rate 0.78% among 360,000; in the data active = inhibition above about 26%
MsrA inh confirm = confirmation of bovine MsrA inhibitors; shares compounds with MsrA inh; AID 651822; hit rate 41% among 2,300; purified bovine MsrA, absorbance read-out; inhibition, % at 15.5 µM;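 note: coupled to thioredoxin reductase with NADPH and selenocystamine and DMSO as substrate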
Numbers stand for hits; . = inactive; / = not tested or not shown. Cut-off read from the data, not from the text of the source, unless noted: active = inhibition above about 4.5%; inactive = the rest.

SMILES	NR2E3 ag-1	MsrA inh	NR2E3 ag-2	bovine MsrA act	GalR3 antagonist	NadD block	MsrA inh confirm
Cc1ccn2c(=O)c(NC(=O)COc3ccccc3)c(C)nc2c1	.	4.9	.	.	.	.	.
Cc1ccc(/C=N/N=C2/NC(=O)C(CC(=O)N3CCOCC3)S2)cc1 (stereo not given)	.	5.8	.	.	.	.	.
Cc1ccc(C(=O)Nc2cccc(NC(=O)c3ccc(C)c([N+](=O)[O-])c3)n2)cc1[N+](=O)[O-]	.	.	.	.	.	.	/
Cc1ccc(-c2cc(C(=O)O)c3ccccc3n2)s1	.	5.4	/	.	.	.	.
COc1ccc(/C=C\C(=O)c2c(O)ccc3c(C)cc(=O)oc23)cc1	.	5.3	.	.	.	.	.
COc1ccc(/C=C/C(=O)c2c(O)ccc3c(C)cc(=O)oc23)cc1	.	5.4	.	.	.	.	5.1
O=C1/C(=C/c2ccc(C(=O)O)cc2)CCC/C1=C\c1ccc(C(=O)O)cc1	.	8.8	.	.	.	.	6.6
COc1ccc(/C=N/NC(=S)Nc2cccc(C(=O)O)c2)cc1OC	.	7.6	.	.	.	.	5.6
CC(C)N(CCn1c(SCC(=O)N2CC(=O)Nc3ccccc32)nc2ccccc2c1=O)C(C)C	.	.	.	.	.	.	/
O=C(O)Cc1ccc2oc(-c3ccccn3)nc2c1	.	.	.	.	.	.	/
O=C(O)Cc1sc(Nc2ccccc2)nc1-c1cccs1	.	4.9	.	.	.	.	.
COCCN1C(=O)N(C)[C@@H](c2ccccc2)C(C(C)=O)=C1C	.	.	.	.	.	.	/
COCCNC(=O)c1cc2cc(Br)cc(Br)c2oc1=O	.	.	.	.	.	.	/
C=CCn1c(SC(CCO)C(=O)NCc2ccco2)nc2sc3c(c2c1=O)CCC3 (stereo not given)	.	.	.	.	.	.	/
O=C(O)CCC(=O)Nc1ccc(/C=C/C(=O)C2CC2)cc1	.	7.3	.	.	.	.	.
Fc1ccccc1C1CC(c2ccco2)=Nc2ccccc2S1 (stereo not given)	.	4.9	.	.	.	.	.
CC(=O)c1ccc(N2CCN(C(=O)C3CCCN(S(=O)(=O)c4cnc[nH]4)C3)CC2)cc1 (stereo not given)	.	5.1	.	.	.	.	.
Cc1cccc(Nc2c([N+](=O)[O-])cc(C(=O)N3CC(=O)Nc4ccccc43)cc2[N+](=O)[O-])c1	.	4.7	.	.	.	.	.
NC(=O)NC(=O)CC1S/C(=N/N=C/c2ccccc2)NC1=O (stereo not given)	.	5.3	.	.	.	.	.
COc1ccc(-c2[nH]ncc2CN2CCCC2c2nonc2C)c(F)c1 (stereo not given)	.	8.4	.	.	.	.	.
C/C(=N\N=C1\NC(=O)C(CC(=O)Nc2ccc(Cl)cc2)S1)c1ccco1 (stereo not given)	.	4.8	.	.	.	.	4.8
O=C(Nc1ccnn1C1CCN(Cc2ccccc2OC(F)F)CC1)c1cccc(F)c1	.	.	.	.	.	.	/
N#Cc1cc(NC2CCCC2)c([N+](=O)[O-])cc1C#N	.	43	.	.	.	.	.
C=Cc1ccc(CC2(C)C(=O)Nc3ccc(-c4cccnc4)cc32)cc1 (stereo not given)	.	13	/	.	.	.	6.3
CCOC(=O)N1CCN(C(=O)Nc2ccccc2Cl)CC1	.	.	.	.	.	.	/
SMILES	NR2E3 ag-1	MsrA inh	NR2E3 ag-2	bovine MsrA act	GalR3 antagonist	NadD block	MsrA inh confirm
COCCNC(=O)CCn1nc(-c2ccc(Cl)cc2)ccc1=O	.	.	.	.	.	.	/
O=C(N/N=C/c1ccco1)c1cc(-c2ccccc2)nc2ccccc12	.	.	.	.	.	.	/
Cc1nn(Cc2cccc(F)c2)c(C)c1NC(=O)c1c([N+](=O)[O-])c(C)nn1C	.	.	.	.	.	.	/
O=C(CCCCCCC(=O)NCc1ccccc1)NCc1ccccc1	.	.	.	.	.	.	/
O=C(O)c1ccc(N=NN2CCCCC2)cc1	.	.	.	.	.	.	/
O=C(Nc1ccc(F)cc1F)N1CCCCCC1	.	.	.	.	.	.	/
